Assay results: the EternaBench riboswitch data

Tested on: MS2 coat protein
Assay: apparent Kd, MS2 coat protein; higher = weaker binding; RNA-MaP array; FMN 200 µM where present
Procedure, shortened: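 SNAP-549-labelled MS2 coat protein, doubled from 0.7 or 1.5 nM to 3 µM, was titrated over designs transcribed by stalled E. coli RNA polymerase on Illumina sequencing-chip clusters. Titrations were run without and then with constant ligand in 100 mM Tris-HCl pH 7.5, 80 mM KCl, 4 mM MgCl2, BSA, DTT, yeast tRNA and Tween-20. The apparent Kd is the median of filtered per-cluster fits to green signal normalised to red-channel RNA signal and control-cluster median Fmax.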

[1] = designed as: OFF switch for flavin mononucleotide, no ligand
[2] = ligand present: flavin mononucleotide, designed as: OFF switch for flavin mononucleotide
[3] = designed as: ON switch for flavin mononucleotide, no ligand
[4] = ligand present: flavin mononucleotide, designed as: ON switch for flavin mononucleotide

Sequence | apparent Kd [1] [nM] | apparent Kd [2] [nM] | apparent Kd [3] [nM] | apparent Kd [4] [nM]
AGAUAGGAUGCAGGAUAUCUAUCUUGAAUGAGGAGAGAAGGGCAAGUAGAUAGAUAAGCCUCAUGACAUGAGGAUCACCCAUGU | 14.1 | 12.9 |  | 
AGAUAGUGGUGAGGAUAUCAGAAUAGAAAGAAAUGAGAAGGCGCACAUGAGGAUCACCCAUGUGAGGUCUUGAGACUACAUGGU | 20 | 22.1 |  | 
AGAUAGUUAUAACGCCAUCCCUACAUGAGGAUCACCCAUGUGCAGGAUAUAGGCUUGAAGCAAACCUAGAAGGGCACAGGUUGA | 15.8 | 35.9 |  | 
AGAUCAGUCUGAGUGCCUCGCGCGAGAAGGUACAGUGUUGUCCUGUUACAUGAGGAUCACCCAUGUAAGGAUAUCGCCGAGGAG | 7.86 | 28.4 |  | 
AGAUCCUGAGUCAGGAUAUAGAGGCGGUAGCCUGGCUAGAAGGGACAUGAGGAUCACCCAUGUGGGUUCUUGCC | 12.5 | 17.4 |  | 
AGAUUUAAUGAGGAUAUCGUAUUGGAUAUAGUGCGAGAAGGCAUUACAUGAGGAUCACCCAUGUUUUGUUGGGA | 31.8 | 74.1 |  | 
AGCACGAAAGUGCAACGAUGUACGAGAAGGACAUGAGGAUCACCCAUGUCGCUGUAACAGCAAAUGUAGGAUAUCGUACAUCGA | 5.14 | 5.7 |  | 
AGCACGAGAGGUGCUGUCUAACCACAUGAGGAUCACCCAUGUAAGGAUAUCGCGGCUAUCGGCAUCGAGAAGGUACAGGGAGCA | 11.2 | 21.6 |  | 
AGCAGCUCGUCAGGAUAUACGUCACUGCGUCAGCAGUGUGGUAAGAUCACAUGAGGAUCACCCAUGUAGAAGGGACGAGCUGAU | 13.7 | 273 |  | 
AGCAUGUGAGGAUAUGUGACCCUCAUCCGAAGGACGAGGGAAUAGAAGGCACAUGAGGAUCACCCAUGUGAUGA | 46.2 | 188 |  | 
AGCAUGUUUGGGUAACCUGGCACAUGAGGAUCACCCAUGUGACAGGAUAUCGACGUAGAUGGCGACGAGAAGGGUCCGAUGGGU | 5.78 | 7.01 |  | 
AGCCAACAUGAGGAUCACCCAUGUCUACAGGAUUAAGGAUAUGGGCAGGGCUUCCCUGCACUAGAAGGUGAUCGAA |  |  | 153 | 214
AGCGCCAUCGUGAGAUGGCGUAUUACAUGAGGAUCACCCAUGUAGGAUAUCGAUUGCUUUGCAGUCGAGAAGGGCAUGUCCUAG | 35.8 | 42.7 |  | 
AGCGGGUGGGUAGGAUAUGGCUAUGUCUCAUUGCUAGAAGGACCAGCUGCUACAUGAGGAUCACCCAUGUCGUAGUGCACCCAG |  |  | 195 | 12.7
AGCGUACAAGCUGACAUGAGGAUCACCCAUGUGGUCUCAUGCGAGGAUAUCGGGAAGGAGGAUUCCGAGAAGGUGCGGUGAGCC |  |  | 275 | 44.9
AGCUACGUUUCGUAGCAGCUAGGUGAGGAUAUUCAAAAUUUCACAUGAGGAUCACCCAUGUAUGUGAAGAAGGCGCCUAGAAAG |  |  | 7.29 | 4.74
AGCUAGCUAGGAUAUGCGUAAAUGUCGAAAGACGUAUUGGGACAUGAGGAUCACCCAUGUAGAAGGAGCUAGCA | 29.1 | 54.5 |  | 
AGCUAGUGAGGAUAUACGAACAUGUCAAAAGACUGUAAGGGACAUGAGGAUCACCCAUGUAGAAGGCACUAGCA | 45.2 | 384 |  | 
AGCUGUGGCCGAGGAUAUCUAACUUCAAUAACCGAAAUAUAAUCGGACAUGAGGAUCACCCAUGUAGAGAAGGCGGUCUCAGCA | 15.2 | 20.1 |  | 
AGCUGUGGCCGAGGAUAUCUAUCCCAAAUAACCGAAAUAUAAUCGGACAUGAGGAUCACCCAUGUAGAGAAGGCGGUCUCAGCA |  | 35.1 |  | 
AGCUGUGGCCGAGGAUAUCUAUCUCAAAUAACCGAAAUAUAAUCGGACAUGAGGAUCACCCAUGUAGAGAAGGCGGUCUCAGCA | 14.5 | 26.1 |  | 
AGCUGUGGCCGAGGAUAUCUGAACCUUCAAACCGAAAUAUAAUCGGACAUGAGGAUCACCCAUGUAGAGAAGGCGGUCUCAGCA | 12 | 22.6 |  | 
AGCUGUGGCCGAGGAUAUCUGUCCCAUAAAACCGAAAUAUAAUCGGACAUGAGGAUCACCCAUGUAGAGAAGGCGGUCUCAGCA | 44.1 | 70.7 |  | 
AGCUGUGGCCGAGGAUAUCUGUCUCAUAAAACCGAAAUAUAAUCGGACAUGAGGAUCACCCAUGUAGAGAAGGCGGUCUCAGCA | 21.3 | 83.7 |  | 
AGGAAACAUGAGGAUCACCCAUGUAAAAGGUGGGUAGGAUAUGCGAAAAGAAAAAGAAAAGCAGAAGGGCCAAGAA |  |  | 101 | 47.4
AGGAGACAUGAGGAUCACCCAUGUGCACGGUGAAGAGGAUAUGUGCGUGGAGAGACACGGACAGAAGGCUUAAGAA |  |  | 65.3 | 33
AGGCGAGUAGGAUAUGCAUAUUUACAGGAAAGCUGGAUGGUACAUGAGGAUCACCCAUGUAGAAGGGCUCUGAA | 18.7 | 20.7 |  | 
AGGCGAGUAGGAUAUGCGUUUUUACGGGAAAGCUGGAUGGUACAUGAGGAUCACCCAUGUAGAAGGGCUCUGAA | 23.4 | 21.8 |  | 

Sequence | apparent Kd [1] [nM] | apparent Kd [2] [nM] | apparent Kd [3] [nM] | apparent Kd [4] [nM]
AGGGCAACAGGAUAUCAUACAAUCUACAUGAGGAUCACCCAUGUGCCUCUUUUCAUACUGUGAGAAGGGUUGUCGG | 64.8 | 63.8 |  | 
AGGGCUGCUCAGGAUAUCCGUAAAAGCCGAGAAGGAGAAGGGAGCACAUGAGGAUCACCCAUGUGAUCCGAAAA | 21.6 | 44 |  | 
AGGGUACAUGAGGAUCACCCAUGUGGGUCGGUCGCAGGAUAUGCCCGUGGGCGCUGGCGGGCAGAAGGGUGCCGAA |  |  | 313 | 45
AGGUAAACCACAGGAUAUGGCUAGCAUAGCUAGCCAGAAGGGUGGUCGUAACCAUGUAAAUACAUGAGGAUCACCCAUGUAUCC |  |  | 89.8 | 36
AGGUAACAUGAGGAUCACCCAUGUCAGGAUAUCAGUAAGAUGAGUAUAGAAUAGAGUAUGAGAAGGGACUAUAU | 36.5 | 28.6 |  | 
AGGUAAGAGUUAAUUGUGACGGUGAGAAGGCAAAAGGUUGUGAUUAACAUGAGGAUCACCCAUGUUGAGGAUAUCACCACCUUC | 6.95 | 8.81 |  | 
AGGUACAUGAGGAUCACCCAUGUAAGAGACCUCAUGCGAUGUAGAAGGAUUAUCCGAGAAGAGGAAUAGGAUAUACAUGAGAAA | 158 | 127 |  | 
AGGUCAACCACAGGAUAUGGCUAGCAUAGCUAGCCAGAAGGGUGGUCGUAUCCAUGUAAAUACAUGAGGAUCACCCAUGUAUCC |  |  | 283 | 79.1
AGGUGCACAGGAUAUACAUGAGGAUCACCCAUGUGCCAACUGUGCGCUGGUCCUUUAUGUAGAAGGGUGCGUCC | 22.1 | 15.8 |  | 
AGGUGUAGAGGAUAUCUCUUCUCUCACAUGAGGAUCACCCAUGUUCUAAAGUCCAAGGAGAGAGAAGGCUACACCA | 19.8 | 15.6 |  | 
AGUAAGAUGCAGAAGGUGCCAGCGAGAGCUGCACAUGAGGAUCACCCAUGUUGUCGGUGACGACGCAAGGAUAUGCAUCUUACA |  |  | 24.5 | 6.87
AGUAAGAUGCAGAAGGUGUUAGCUAGAGCUACGACAUGAGGAUCACCCAUGUACUAGAAACAGUACAAGGAUAUGCAUCUUACG |  |  | 16.6 | 6.47
AGUACUCAAAGAGUACCAAUACGAACAUGAGGAUCACCCAUGUAGGAUAUGCUACUCAAAGAGUAGCAGAAGGACAUGUGCCUA | 18.2 | 82.3 |  | 
AGUAGUUCAGGAUAUGAUGUAUGUUACAUGAGGAUCACCCAUGUAGGUCCUUGAAUUGUAUCAGAAGGGAAUAUCU | 258 | 281 |  | 
AGUAUGUACGCAGGAUAUACAUGAGGAUCACCCAUGUGGAACAGUGUAGUACUAGUUGAUCCUCAGUAGAAGGGCGGUCGAAUA | 63.6 | 46.4 |  | 
AGUCGUCAAGGAUAUAUAGUGAAGCACAAGCAGUGCCCUCUACAUGAGGAUCACCCAUGUAGAAGGUGGCGACU | 15.6 | 14.2 |  | 
AGUGGACAUGAGGAUCACCCAUGUAUGCUGGCAUGAGGAUAUCCGAUUCGUUUCGACUAAGGAGAAGGCAUAGCCC |  |  | 97.2 | 31.3
AGUGUCAUCGAGAAGGCCUCAACAUGAGGAUCACCCAUGUUGGAAUAUGGGAGGAUAUCGAUGAUACAGCUACGUUUCGUAGCA |  |  | 10.2 | 5.04
AGUGUCAUCGAGAAGGCCUCAACAUGAGGAUCACCCAUGUUGUAAUAUGGGAGGAUAUCGAUGAUACAGCUACGUUUCGUAGCU |  |  | 18.9 | 5.65
AGUGUGUGGCAGGAUAUGCUGUUGAUUGGUGAAGCAGAAGGGUCUACAUGAGGAUCACCCAUGUAAGCGGUUGA | 53.1 | 225 |  | 
AGUUAAUAUCGAGGAUAUGUCUAGACACAUGAGGAUCACCCAUGUAUGUGUAUAGAAGGCGAAAUUAAAAGCAUGUUACAUGCA |  |  | 31.1 | 19.5
AGUUCCUCCGCAGGAUAUGUGCUCUUUACCACAUGAGGAUCACCCAUGUCAGCCUACACGGCGAGACAGAAGGGUGGUGGUGCC |  |  | 96 | 157
AUAAAUCAUGUAGGAUAUGCGUGGCGAAGCUAUGCAGAAGGACAUGAGGAUCACCCAUGUCUAUCCGUCUGCGUACAGACGGAA | 26.2 | 216 |  | 
AUAAAUCAUGUAGGAUAUGCGUGGCGAAGCUAUGCAGAAGGACAUGAGGAUCACCCAUGUCUUUCCGUCUGCGUACAGACGGGA | 30.9 | 225 |  | 
AUAAGGUUCUUCAAGGUGCUACAUGAGGAUCACCCAUGUGAGAGAAGGGCCCGUGGACUUGGAGGGUAGGAUAUCUCCAUGCGU | 8.32 | 10.1 |  | 
AUAAGUUCGUCAGGAUAUACAUGAGACAGUAAUGUUUCAGGUAUGAUCACAUGAGGAUCACCCAUGUAGAAGGGACGAGCUUAU | 6.48 | 20.6 |  | 
AUAAUAGAGUCAGGAUAUGGACAUGAGGAUCACCCAUGUGCAGGGAUCCUCCCAGAAGGGACAUCUAAACAAAAGGCGCUAUCC | 307 | 147 |  | 
